The full list was thinned out, with hits kept by preference.
YB-1 expression: YB-1 expression inhibition. U2OS, qRT-PCR YB-1 vs CDIP delta delta Cp, 16 h; hits give high values; zero = DMSO, each unit about twofold. delta delta Cp (YB-1 minus CDIP) (concentration not given with the values). 30,000 tested, 0.37% active. AID 434959;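 active means delta delta Cp rounded down to an integer at or above 3, about 3 SD of DMSO wells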;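 further: higher means less YB-1 transcript or more CDIP transcript relative to DMSO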
T cruzi HTS: blocks T. cruzi growth inside host cells. activity score (inhibition), % at 5.01 µM. 22,000 tested, 4.9% active. AID 651903. intracellular Trypanosoma cruzi in host cells, plate reader; in the data active means activity score above about 55%;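 further: parasites and compound incubated about four days before reading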
INS-1E rescue: rescue of cytokine-induced death in INS-1E beta cells | INS-1E cytokine-induced death, ATP luminescence, 48 h; normalised: neutral wells 0, positive control 100 | protection from cytokine-induced ATP loss, % at 10 µM | 20,000 tested, 0.1% active | AID 488910;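 active means mean replicate protection from cytokine-induced ATP loss at least 50% and at least 75% of replicates each reaching 50%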
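Assay system – rat INS-1E insulinoma cell line · Quantity – 8000 cells per well · Buffer or medium – RPMI without phenol red, 5% FBS · Schedule – 48 h co-treatment, 10 min post-lysis read · Technique – luminescent ATP assay (CellTiter-Glo)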
Each line names hits and unclear results; the compound was inactive in the other large screens.

C[C@H](CO)N1C[C@H](C)[C@@H](CN(C)CC2CC2)Oc2c(NC(=O)C3CCCCC3)cccc2C1=O	none
C[C@@H]1CN([C@@H](C)CO)C(=O)Cc2cc(NC(=O)Nc3ccc(F)cc3)ccc2O[C@@H]1CN(C)Cc1ccc(Oc2ccccc2)cc1	T cruzi HTS 75
O=C(N/N=C/c1cc(I)cc(I)c1O)c1ccccc1O	T cruzi HTS 82
C[C@@H]1CN([C@H](C)CO)C(=O)Cc2cc(NC(=O)Cc3cn(C)c4ccccc34)ccc2O[C@H]1CN(C)Cc1ccncc1	none
C[C@H]1CN([C@@H](C)CO)C(=O)Cc2cc(NC(=O)Nc3cccc4ccccc34)ccc2O[C@@H]1CN(C)Cc1ccc(Cl)c(Cl)c1	T cruzi HTS 59.9
C[C@H](CO)N1C[C@H](C)[C@@H](CN(C)Cc2ccc(Cl)c(Cl)c2)Oc2ccc(NC(=O)Nc3cccc4ccccc34)cc2C1=O	none
Cc1noc(C)c1NC(=O)N(C)C[C@@H]1Oc2ccc(NC(=O)CCCCCC(=O)Nc3ccccc3N)cc2CC(=O)N([C@H](C)CO)C[C@H]1C	none
C[C@H]1CN([C@@H](C)CO)C(=O)Cc2cc(NC(=O)Nc3ccccc3)ccc2O[C@H]1CN(C)Cc1ccc(Oc2ccccc2)cc1	none
C[C@H](CO)N1C[C@H](C)[C@H](CN(C)S(=O)(=O)c2ccccc2)Oc2ncc(C#Cc3ccc(F)cc3)cc2C1=O	none (no result: INS-1E rescue)
C[C@H]1CN([C@@H](C)CO)C(=O)c2cc(NS(=O)(=O)c3ccc(Cl)cc3)ccc2O[C@H]1CN(C)Cc1ccc(C(=O)Nc2ccccc2N)cc1	T cruzi HTS 73.0
COc1cc(/C=N/NC(=O)c2ccccn2)cc(OC)c1OC	none
C[C@@H]1CN([C@@H](C)CO)C(=O)c2cccc(NC(=O)Nc3ccc(C(F)(F)F)cc3)c2O[C@H]1CN(C)S(=O)(=O)c1ccc(F)cc1	none
COc1ccc(S(=O)(=O)N(C)C[C@@H]2Oc3c(NC(=O)c4ccc(-c5nccs5)cc4)cccc3C(=O)N([C@H](C)CO)C[C@@H]2C)cc1	T cruzi HTS 74
C[C@@H]1CN([C@H](C)CO)C(=O)c2cccc(NS(=O)(=O)c3ccc(Cl)cc3)c2O[C@H]1CN(C)Cc1ccc(C(=O)Nc2ccccc2N)cc1	T cruzi HTS 65.0
COc1ccc(NC(=O)Nc2ccc3c(c2)CC(=O)N([C@@H](C)CO)C[C@H](C)[C@H](CN(C)Cc2ccc(C(F)(F)F)cc2)O3)cc1	none
C[C@@H]1CCCCO[C@@H](CN(C)Cc2ccccc2)[C@@H](C)CN([C@H](C)CO)C(=O)c2cc(NC(=O)Nc3ccc(F)cc3)ccc2O1	T cruzi HTS 62.4
C[C@@H]1CN([C@@H](C)CO)C(=O)c2cccc(NS(=O)(=O)c3ccccc3)c2O[C@@H]1CN(C)C(=O)Nc1cccc2ccccc12	none
CC(=O)OCC1(C)CC2[C@]3(CO[C@@]24CCC2[C@@]5(C)CC[C@H](O[C@@H]6OC[C@@H](O)[C@H](O)[C@H]6O)[C@@](C)(CO)C5CC[C@@]2(C)[C@]4(C)C[C@H]3O)[C@@H](O)C1 (stereo not given in full)	none (no result: T cruzi HTS, INS-1E rescue)
C[C@H]1CN([C@@H](C)CO)C(=O)Cc2cc(NC(=O)CCC(F)(F)F)ccc2O[C@H]1CN(C)Cc1ccc(-c2ccccc2)cc1	none
CCOC(=O)c1cnc2oc3ccc(O)cc3c2c1-c1ccccc1	none (no result: T cruzi HTS, INS-1E rescue)
COc1ccc(S(=O)(=O)Nc2ccc3c(c2)CC(=O)N([C@@H](C)CO)C[C@@H](C)[C@@H](CN(C)Cc2ccc(Cl)c(Cl)c2)O3)cc1	T cruzi HTS 63
C[C@H]1CN([C@@H](C)CO)C(=O)Cc2cc(NS(=O)(=O)c3ccc(Cl)cc3)ccc2O[C@@H]1CN(C)CC1CCCCC1	none
C[C@@H]1CCCCO[C@H](CN(C)S(=O)(=O)c2ccc(F)cc2)[C@@H](C)CN([C@H](C)CO)C(=O)c2cc(NC(=O)Nc3ccc(C(F)(F)F)cc3)ccc2O1	T cruzi HTS 63.6
C[C@H](CO)N1C[C@H](C)[C@H](CN(C)C(=O)Nc2ccc3c(c2)OCO3)Oc2ncc(C#CC(C)(C)O)cc2C1=O	none
CC(C)NC(=O)Nc1ccc2c(c1)C(=O)N([C@H](C)CO)C[C@@H](C)[C@@H](CN(C)C(=O)Nc1cccc3ccccc13)O2	none
Cc1ccc(S(=O)(=O)N(C)C[C@@H]2OCCCC[C@@H](C)Oc3ccc(NC(=O)Nc4ccc(C(F)(F)F)cc4)cc3C(=O)N([C@H](C)CO)C[C@@H]2C)cc1	T cruzi HTS 70.0
C[C@H](CO)N1C[C@H](C)[C@@H](CN(C)Cc2ccc(C(=O)Nc3ccccc3N)cc2)Oc2c(NC(=O)Nc3ccccc3)cccc2C1=O	T cruzi HTS 61.3
C[C@@H]1CCCCO[C@H](CN(C)Cc2ccc(C(F)(F)F)cc2)[C@@H](C)CN([C@H](C)CO)C(=O)c2cc(NC(=O)c3ccccc3)ccc2O1	none
C[C@@H]1CCCCO[C@@H](CN(C)C(=O)Nc2ccc3c(c2)OCO3)[C@@H](C)CN([C@H](C)CO)C(=O)c2cc(NC(=O)Nc3ccc4c(c3)OCO4)ccc2O1	none
C[C@H](CO)N1C[C@H](C)[C@H](CN(C)Cc2ccc(-c3ccccc3)cc2)Oc2ccc(NC(=O)Nc3cccc4ccccc34)cc2CC1=O	none (no result: T cruzi HTS)
